We go through five compounds from ChEMBL document CHEMBL4651341, “The discovery of a novel series of compounds with single-dose efficacy against juvenile and adult Schistosoma species” (PLoS Negl Trop Dis, 2021).

Converted amounts (≈) assume the structure as drawn.

Data set [1] can be described thus: Concentration required to kill 50% MRC-5 cells as detected by Alamar blue staining. It is filed as toxicity, cell-based, MRC5. The settings on record: homo sapiens, read-out: TC50 (the source's name). Background: The colour change of resazurin is a common sign of viable cells or microbes.
Data set [2] has as its system Schistosoma mansoni. Nature of the data set: Concentration required to kill 50% of 21 day old worms 5 days after drug treatment. It counts as functional, organism-based. The following applies: Puerto Rican, 120 h. The procedure, abridged:
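Juvenile S. mansoni (Puerto Rican strain) were perfused from CD1 mice 3 weeks post-infection and washed. They were cultured 6–8 per well in 200 µL DMEM with 2 mM glutamine, penicillin/streptomycin and 10% FCS at 37 °C, 5% CO2. Viability of individual worms was scored on day 5 after dosing (120 h).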

In data set [3] the test system is Schistosoma mansoni. Put plainly: (§1) Concentration required to kill 50% of 42 day old worms 5 days after drug treatment. It is filed as functional, organism-based. The settings on record: Puerto Rican, 120 h. Summed up:
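Adult S. mansoni were perfused from CD1 mice 6 weeks post-infection and washed. They were cultured 3 pairs per well in 1 mL DMEM with 2 mM glutamine, penicillin/streptomycin and 10% FCS […] at 37 °C, 5% CO2. Viability of individual worms was scored on day 5 (120 h).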

The nature of data set [4]: Concentration required to kill 50% MRC5 cells as detected by Alamar blue staining. The settings on record: homo sapiens, read-out: TC50 (the source's name).
Data set [5] in a line: Solubility at 25 degC of compound (diluted from DMSO) in PBS at pH 7.4 determined after 24h (1h sonication, 22h shaking, 1h sonication) by LCMS/MS. It counts as physicochemical.
A short description of data set [6]: Partition coefficient of compound between n-octanol and PBS (pH7.4). It is filed as physicochemical. The settings on record: octanol/water, pH 7.4. The procedure, abridged:
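Shake-flask method using octanol and PBS pH 7.4, each pre-saturated with the other. Compound was shaken 2 h at 850 rpm, 25 °C, then the phases were separated by centrifugation and both layers diluted and analysed by LC-MS/MS. LogD = log(octanol AUC × relative dilution / buffer AUC).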

Data set [7] in a line: Mean plasma concentration at 24h in Swiss albino male mice at […] per compound (administered orally in a mixture of 5 compounds to 3 mice) assessed by LCMS/MS. It counts as ADME, organism-based. The settings on record: mouse, po.
Data set [8] in a line: Mean observed clearance in Swiss albino male mice at 1 mg/kg per compound (administered iv in a mixture of 5 compounds to 3 mice) assessed by LCMS/MS. It is filed as ADME, organism-based. The following applies: male, Swiss albino, mouse, in vivo, read-out: Clearance (converted). The procedure, abridged:
(§2)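 Male Swiss albino mice (~30 g), 3 per experiment, mostly dosed as mixtures of 5 compounds iv via the lateral tail vein. Vehicle: 10% DMSO/90% 50 mM Na2HPO4 with 0.5% Tween-80. Blood sampled at 5, 15, 30 min and 1, 2, 4, 8, 24 h. Plasma stored at −20 °C and quantified by LC-MS after acetonitrile precipitation.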

Data set [9] can be described thus: Percentage of parent compound remaining after incubation for 30 minutes with cyropreserved mouse hepatocytes at a concentration of 1uM compound and […], determined by LCMS. It counts as ADME, tissue-based, Hepatocyte. The following applies: cryopreserved mouse hepatocytes, read-out: Stability. Summed up: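 Compound was incubated at 1 µM final (2 µM working solution mixed 1:1 with hepatocyte suspension) in supplemented KHB pH 7.4. Conditions: 37 °C, 5% CO2, gentle mixing, duplicates. Reaction quenched with ice-cold acetonitrile containing standard; analysed by LC-MS/MS. % remaining = AUC at t / AUC at T0.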

Data set [10] is described as follows: Concentration required to kill 50% HepG2 cells as detected by MTT staining. It counts as toxicity, cell-based. The settings on record: homo sapiens, read-out: TC50 (the source's name).
The subject of data set [11] is Schistosoma japonicum. The data set is described as §1. It counts as functional, organism-based. The following applies: Chinese, 120 h.
The nature of data set [12]: Plasma protein binding determined at 10uM by LC-MS/MS. It counts as ADME, cell-free. The following applies: mouse. Summed up:
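Equilibrium dialysis of plasma spiked at 10 µM (0.1% DMSO) against PBS pH 7.4, 6 h at 37 °C, duplicates. Both chambers analysed by LC-MS/MS after acetonitrile precipitation. % free = buffer/plasma area ratio; recovery also calculated.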

A short description of data set [13]: Plasma protein binding determined at 1uM by LC-MS/MS. It is filed as ADME, cell-free.
Data set [14] relates to Schistosoma haematobium. Put plainly: Concentration required to kill 50% of 84 day old worms 5 days after drug treatment. It counts as functional, organism-based. The settings on record: Egyptian, 120 h.
Data set [15] in a line: Mean plasma concentration at 4h in Swiss albino male mice at […] per compound (administered orally in a mixture of 5 compounds to 3 mice) assessed by LCMS/MS. It counts as ADME, organism-based. The settings on record: mouse, po.
Data set [16] can be described thus: Mean volume of distribution at steady state in Swiss albino male mice at 1 mg/kg per compound (administered iv in a mixture of 5 compounds to 3 mice) assessed by LCMS/MS. It is filed as ADME, organism-based. The following applies: mouse, in vivo, read-out: Volume. The procedure, abridged:
(§3)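 Male Swiss albino mice (~30 g), 3 per experiment, mostly dosed as mixtures of 5 compounds iv via the lateral tail vein. Vehicle: 10% DMSO/90% 50 mM Na2HPO4 with 0.5% Tween-80. Plasma stored at −20 °C and quantified by LC-MS after acetonitrile precipitation.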

Data set [17] can be described thus: Mean time to peak plasma concentration in Swiss albino male mice at […] per compound (administered orally in a mixture of 5 compounds to 3 mice) assessed by LCMS/MS. It is filed as ADME, organism-based. The settings on record: mouse, po.
Data set [18] can be described thus: Mean AUC inf in Swiss albino male mice at 1 mg/kg per compound (administered iv in a mixture of 5 compounds to 3 mice) assessed by LCMS/MS. It counts as ADME, organism-based. The settings on record: male, Swiss albino, mouse, in vivo. Summed up: as §2
A short description of data set [19]: Mean half-life in Swiss albino male mice at 1 mg/kg per compound (administered iv in a mixture of 5 compounds to 3 mice) assessed by LCMS/MS. It counts as ADME, organism-based. The settings on record: mouse, in vivo. Summed up: as §3
The nature of data set [20]: Mean oral bioavailability in Swiss albino male mice at […] per compound (administered in a mixture of 5 compounds to 3 mice) assessed by LCMS/MS. Also: dose 2.5 mg/kg. It counts as ADME, organism-based. The settings on record: male, Swiss albino, mouse, in vivo, read-out: Bioavailability.
The nature of data set [21]: Plasma protein binding determined at 10uM by LC-MS/MS. The settings on record: human.
In data set [22] the test system is Schistosoma mansoni. Put plainly: Percentage of worms remaining following treatment of female CD1 mice infected with S. mansoni worms (21 day old - juvenile or 42 day old - adult) with compound by oral gavage. Worms were recovered by portal perfusion with citrate saline 8-14 days post treatment and counted. Percentages are from a mean of 5 or 6 animals. It counts as functional, Mus musculus. Also on record: concentration or dose not given beside the values. Summed up: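 Female CD1 mice were infected subcutaneously with 150 cercariae and treated at day 21 (juvenile) or day 42 (adult). Single oral gavage, or two doses 12 h apart, given in 7% Tween-80/3% ethanol/water (sonicated) or in 1:19 DMSO:corn oil. Controls received vehicle only. Worm recoveries are group means, n = 5–6.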

`CC(C)c1cccc(-c2cn3c(-c4ccc(O)cc4)cnc3cn2)c1`: the results for the CC50 in data set [1] and in [4] were 30000 nM and over 30000 nM, respectively. The values for the EC50 in data set [2] and in data set [3] were 1500 nM and 1340 nM, respectively. The kinetic solubility (usually the concentration staying in solution when a stock, usually in DMSO, is diluted into the medium) at 24 h in [5] stood at 0.383 µM (≈ 0.126 µg/mL). Further, the Lipophilicity in data set [6] was 3.62 =.
As to `COc1ccc(-c2c(C(C)C)nc3cnc(-c4cccc(C(F)(F)F)c4)cn23)cc1O`, in [7], the concentration at 24 h worked out at 0.1 ng/mL. Besides, the CC50 in [1] was 21900 nM; in data set [10] it was over 11100 nM. In addition, the EC50 (in general, the concentration giving half of the maximal effect) in data set [2] was 65.9 nM; in [3], under 82 nM; in [11], 85 nM; in [14] it was 61.2 nM. The clearance (as a rule, the rate of elimination divided by the concentration) in [8] is 79.2 mL/min/kg. Moreover, the remaining at 0.5 h, 1 µM in [9] is 36.2%. Further, in data set [5], the kinetic solubility at 24 h stood at 2.11 µM (≈ 0.902 µg/mL). The Binding in data set [12] is recorded as 99.93%; in data set [13] (human), 100%; in [13] (mouse), 100%. The Lipophilicity in data set [6] was 3.63 =. In data set [15], the concentration at 4 h is 3.5 ng/mL. The Vd in data set [16] worked out at 5.13 L/kg. Also, the Tmax (in general, the time from dosing to the highest level) in [17] came out at 0.25 h. Further, the AUC(0-inf) (as a rule, total exposure, with the tail of the curve extrapolated) in data set [18] turned out to be 105 ng·h/mL. In addition, in data set [19], the half-life (in general, how long it takes for the measured level to halve) is 1.92 h. The bioavailability (usually dose-corrected exposure relative to a reference, in per cent) in data set [20] was 7.84%.
For `COc1ccc(-c2cnc3cnc(-c4cccc(C(C)C)c4)cn23)cc1OC`, the CC50 in data set [1] was 27800 nM. Further, the EC50 is 2570 nM in [2] and 1340 nM in [3]. The compound also showed a Binding in data set [21] of 99.985%. Besides, the solubility (kinetic) at 24 h in data set [5] came to 2.62 µM (≈ 0.978 µg/mL). Further, the Lipophilicity in data set [6] is 4.92 =.
`COc1ccc(-c2cnc3cnc(-c4cccc(C(C)C)c4)cn23)cc1O`: the CC50 in data set [1] and in data set [4] was 18600 nM in each case. In addition, the half-maximal effective concentration (EC50) was 486 nM in data set [2] and 263 nM in data set [3]. Moreover, the remaining at 0.5 h, 1 µM in [9] was 26.4%. The compound further registered a kinetic solubility at 24 h in data set [5] of 2.29 µM (≈ 0.823 µg/mL). The Lipophilicity in [6] is 3.56 =.
On to `O=C(C1CCCCC1)N1CC(=O)N2CCc3ccccc3C2C1` (stereo not given) [PRAZIQUANTEL], for which, in data set [1], the CC50 is over 50000 nM. For the same compound, the EC50 in [2] was 4700 nM; in [3], 300 nM; in data set [11] it was 161 nM; in data set [14] it was 84.4 nM. Besides, the Efficacy in data set [22] was found to be 79%.
